Experimental data as given in ChEMBL document CHEMBL1649552 (2009).
≈ marks a conversion by molar mass, not a printed value.

How the values were obtained:
Format in all cases: functional
Staphylococcus aureus [1] = assay: Antibacterial activity against Staphylococcus aureus ATCC 29213 by CLSI M100-S17 method; settings: ATCC29213
How it was run: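 Reference strain S. aureus ATCC 29213 was tested by CLSI broth microdilution in frozen in-house panels. Compound was dissolved and diluted in DMSO over doubling dilutions of 0.008 to 4 μg/ml.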

Staphylococcus aureus [2] = assay: Antibacterial activity against methicillin-susceptible Staphylococcus aureus by CLSI M100-S17 method
Staphylococcus aureus [3] = assay: Antibacterial activity against methicillin-resistant Staphylococcus aureus by CLSI M100-S17 method
[4] = test system: Staphylococcus epidermidis; assay: Antibacterial activity against methicillin-susceptible Staphylococcus epidermidis by CLSI M100-S17 method
[5] = test system: Staphylococcus epidermidis; assay: Antibacterial activity against methicillin-resistant Staphylococcus epidermidis by CLSI M100-S17 method
Streptococcus pneumoniae = assay: Antibacterial activity against Streptococcus pneumoniae by CLSI M100-S17 method
Streptococcus pyogenes = assay: Antibacterial activity against Streptococcus pyogenes by CLSI M100-S17 method
Streptococcus agalactiae = assay: Antibacterial activity against Streptococcus agalactiae by CLSI M100-S17 method
Enterococcus faecalis = assay: Antibacterial activity against Enterococcus faecalis by CLSI M100-S17 method
Enterococcus faecium = assay: Antibacterial activity against Enterococcus faecium by CLSI M100-S17 method
Escherichia coli [6] = assay: Antibacterial activity against Escherichia coli by CLSI M100-S17 method
Klebsiella pneumoniae = assay: Antibacterial activity against Klebsiella pneumoniae by CLSI M100-S17 method
Klebsiella oxytoca = assay: Antibacterial activity against Klebsiella oxytoca by CLSI M100-S17 method
Enterobacter cloacae = assay: Antibacterial activity against Enterobacter cloacae by CLSI M100-S17 method
Proteus mirabilis = assay: Antibacterial activity against Proteus mirabilis by CLSI M100-S17 method
Serratia marcescens = assay: Antibacterial activity against Serratia marcescens by CLSI M100-S17 method
Pseudomonas aeruginosa = assay: Antibacterial activity against Pseudomonas aeruginosa by CLSI M100-S17 method
[7] = test system: Stenotrophomonas maltophilia; assay: Antibacterial activity against Stenotrophomonas maltophilia by CLSI M100-S17 method
Acinetobacter baumannii = assay: Antibacterial activity against Acinetobacter baumannii by CLSI M100-S17 method
Moraxella catarrhalis = assay: Antibacterial activity against Moraxella catarrhalis by CLSI M100-S17 method
Escherichia coli [8] = assay: Antibacterial activity against acrAB-deficient Escherichia coli AG100a
Escherichia coli [9] = assay: Antibacterial activity against Escherichia coli AG100

Cc1c(CN(C)C(=O)/C=C/c2cnc3c(c2)CCC(=O)N3)oc2ccccc12 [AFN-1252]
MIC (Staphylococcus aureus [1]): 0.015 µg/mL (≈ 0.04 µM) | MIC50 (Staphylococcus aureus [2]): ≤ 0.008 µg/mL | MIC90 (Staphylococcus aureus [2]): ≤ 0.008 µg/mL | MIC (Staphylococcus aureus [3]): 0.008 µg/mL (≈ 0.0213 µM) | MIC50 [4]: ≤ 0.008 µg/mL | MIC90 [4]: 0.03 µg/mL (≈ 0.0799 µM) | MIC [5]: 0.008 µg/mL (≈ 0.0213 µM) | MIC90 [5]: ≤ 0.008 µg/mL | MIC50 (Streptococcus pneumoniae): > 4 µg/mL | MIC90 (Streptococcus pneumoniae): > 4 µg/mL | MIC50 (Streptococcus pyogenes): > 4 µg/mL | MIC90 (Streptococcus pyogenes): > 4 µg/mL | MIC (Streptococcus pyogenes; read-out: MIC): > 4 µg/mL | MIC (Streptococcus agalactiae): > 4 µg/mL | MIC50 (Streptococcus agalactiae): > 4 µg/mL | MIC90 (Streptococcus agalactiae): > 4 µg/mL | MIC (Enterococcus faecalis): > 4 µg/mL | MIC50 (Enterococcus faecalis): > 4 µg/mL | MIC90 (Enterococcus faecalis): > 4 µg/mL | MIC50 (Enterococcus faecium): > 4 µg/mL | MIC90 (Enterococcus faecium): > 4 µg/mL | MIC50 (Escherichia coli [6]): 4 µg/mL (≈ 10.7 µM) | MIC90 (Escherichia coli [6]): > 4 µg/mL | MIC50 (Klebsiella pneumoniae): > 4 µg/mL | MIC90 (Klebsiella pneumoniae): > 4 µg/mL | MIC50 (Klebsiella oxytoca): > 4 µg/mL | MIC90 (Klebsiella oxytoca): > 4 µg/mL | MIC50 (Enterobacter cloacae): > 4 µg/mL | MIC90 (Enterobacter cloacae): > 4 µg/mL | MIC50 (Proteus mirabilis): 4 µg/mL (≈ 10.7 µM) | MIC90 (Proteus mirabilis): > 4 µg/mL | MIC50 (Serratia marcescens): 4 µg/mL (≈ 10.7 µM) | MIC90 (Serratia marcescens): > 4 µg/mL | MIC (Pseudomonas aeruginosa): > 4 µg/mL | MIC50 (Pseudomonas aeruginosa): > 4 µg/mL | MIC90 (Pseudomonas aeruginosa): > 4 µg/mL | MIC [7]: > 4 µg/mL | MIC50 [7]: > 4 µg/mL | MIC90 [7]: > 4 µg/mL | MIC (Acinetobacter baumannii): > 4 µg/mL | MIC50 (Acinetobacter baumannii): > 4 µg/mL | MIC90 (Acinetobacter baumannii): > 4 µg/mL | MIC50 (Moraxella catarrhalis): > 4 µg/mL | MIC90 (Moraxella catarrhalis): > 4 µg/mL | MIC (Escherichia coli [8]): 0.016 µg/mL (≈ 0.0426 µM) | MIC (Escherichia coli [9]): > 32 µg/mL
